# Results published in ChEMBL document CHEMBL2396515, “Quercetin-POC conjugates: Differential stability and bioactivity profiles between breast cancer (MCF-7) and colorectal carcinoma (HCT116) cell lines” (Bioorg Med Chem, 2013).
# The source made the active and inactive calls. The calls are words filed in the database; no cut-off is given here.
# Experiments:
# [1] = Half life of the compound in PBS buffer at pH 7.4 at 50 uM by HPLC analysis; type: physicochemical
# In short: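 Compound at 50 µM in PBS pH 7.4, incubated at 37 °C. Aliquots were drawn at 0, 1, 3, 6, 12, 24, 48 and 96 h and analysed by C18 reverse-phase HPLC with an acetonitrile/0.1% formic acid gradient, detected by UV at 340 nm.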
# [2] = system: HCT-116; assay: Drug metabolism in human HCT116 cells assessed as quercetin level at 30 uM after 6 hrs by HPLC analysis; type: ADME, cell-based; conditions: hct-116, 6 h
# In short: (§1)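 MCF-7 or HCT116 cells were seeded at 2×10^5 per well and grown 24 h at 37 °C, 5% CO2, then given 30 µM conjugate. At 1, 3, 6 and 12 h cells were PBS-washed, trypsinized, sonicated and filtered. Lysates were run on C18 HPLC (UV 340 nm). Each species is reported as a percentage of integrated peak area; peaks were identified by MALDI-TOF MS.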
# [3] = system: HCT-116; assay: Drug metabolism in human HCT116 cells assessed as quercetin sulfate level at 30 uM after 3 hrs by HPLC analysis; type: ADME, cell-based; conditions: hct-116, 3 h; in short: as §1
# [4] = system: MCF7; assay: Drug metabolism in human MCF7 cells assessed as 7-O-POC-Q level at 30 uM after 3 hrs by HPLC analysis; type: ADME, cell-based; conditions: mcf7, 3 h; in short: as §1
# [5] = system: HCT-116; assay: Drug metabolism in human HCT116 cells assessed as quercetin-glucuronide level at 30 uM after 3 hrs by HPLC analysis; type: ADME, cell-based; conditions: hct-116, 3 h; in short: as §1
# [6] = system: HCT-116; assay: Drug metabolism in human HCT116 cells assessed as 7-O-POC-Q level at 30 uM after 3 hrs by HPLC analysis; type: ADME, cell-based; conditions: hct-116, 3 h; in short: as §1
# [7] = Metabolic stability in human HCT116 cells assessed as compound remaining at 30 uM after 3 hrs by HPLC analysis; type: ADME, cell-based, HCT-116; conditions: read-out: Stability; in short: as §1
# [8] = system: HCT-116; assay: Drug metabolism in human HCT116 cells assessed as 7-O-POC-Q level at 30 uM after 12 hrs by HPLC analysis; type: ADME, cell-based; conditions: hct-116, 12 h; in short: as §1
# [9] = Solubility of the compound in PBS buffer at 0.5 to 300 uM; type: physicochemical
# In short: (§2)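 DMSO stocks ([…]–10 mM) were serially diluted into PBS pH 7.4 or DMEM with 10% FBS to final 0.5, 5, 25, 50, 100, 200 µM (2% DMSO) and 300 µM (3% DMSO). Solubility was judged by forward light scattering in a laser nephelometer.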
# [10] = system: HCT-116; assay: Drug metabolism in human HCT116 cells assessed as quercetin sulfate level at 30 uM after 12 hrs by HPLC analysis; type: ADME, cell-based; conditions: hct-116, 12 h; in short: as §1
# [11] = system: HCT-116; assay: Drug metabolism in human HCT116 cells assessed as quercetin sulfate level at 30 uM after 1 hr by HPLC analysis; type: ADME, cell-based; conditions: hct-116, 1 h; in short: as §1
# [12] = system: HCT-116; assay: Cytotoxicity against human HCT116 cells at 1 to 100 uM after 12 hrs by MTT assay; type: functional, cell-based
# In short: (§3)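 MCF-7 or HCT116 cells were seeded at 5×10^3 per well in DMEM with 10% FBS and grown 1 day at 37 °C, 5% CO2. Compounds in 1% DMSO were added at 1, 5, 10, 50, 100 or 250 µM. Viability was read by MTT after 12 h; each assay was done three times.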
# [13] = system: MCF7; assay: Drug metabolism in human MCF7 cells assessed as 7-O-POC-Q level at 30 uM after 12 hrs by HPLC analysis; type: ADME, cell-based; conditions: mcf7, 12 h; in short: as §1
# [14] = system: MCF7; assay: Drug metabolism in human MCF7 cells assessed as quercetin-glucuronide level at 30 uM after 12 hrs by HPLC analysis; type: ADME, cell-based; conditions: mcf7, 12 h; in short: as §1
# [15] = system: HCT-116; assay: Drug metabolism in human HCT116 cells assessed as quercetin-glucuronide level at 30 uM after 1 hr by HPLC analysis; type: ADME, cell-based; conditions: hct-116, 1 h; in short: as §1
# [16] = Metabolic stability in human MCF7 cells assessed as compound remaining at 30 uM after 1 hr by HPLC analysis; type: ADME, cell-based; conditions: read-out: Stability; in short: as §1
# [17] = system: HCT-116; assay: Drug metabolism in human HCT116 cells assessed as quercetin level at 30 uM after 1 hr by HPLC analysis; type: ADME, cell-based; conditions: hct-116, 1 h; in short: as §1
# [18] = Drug degradation in DMEM cell-free cell culture medium assessed as formation of 3-O-POC-Q at 50 uM after 24 hrs by HPLC analysis; type: physicochemical
# In short: (§4)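 Conjugates diluted from a 10 mM DMSO stock to 50 µM final in cell-free culture medium (DMEM with 10% FBS), held at 37 °C. Samples were taken at 0, 1, 3, 6, 12, 24, 48 and 96 h, vortexed, and run on C18 reverse-phase HPLC with an acetonitrile/0.1% formic acid gradient at 1 mL/min, detected by UV at 340 nm.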
# [19] = Metabolic stability in human HCT116 cells assessed as compound remaining at 30 uM after 6 hrs by HPLC analysis; type: ADME, cell-based, HCT-116; conditions: read-out: Stability; in short: as §1
# [20] = system: HCT-116; assay: Drug metabolism in human HCT116 cells assessed as quercetin-glucuronide level at 30 uM after 12 hrs by HPLC analysis; type: ADME, cell-based; conditions: hct-116, 12 h; in short: as §1
# [21] = system: HCT-116; assay: Drug metabolism in human HCT116 cells assessed as quercetin sulfate level at 30 uM after 6 hrs by HPLC analysis; type: ADME, cell-based; conditions: hct-116, 6 h; in short: as §1
# [22] = system: HCT-116; assay: Drug metabolism in human HCT116 cells assessed as quercetin-glucuronide level at 30 uM after 6 hrs by HPLC analysis; type: ADME, cell-based; conditions: hct-116, 6 h; in short: as §1
# [23] = Solubility of the compound in DMEM cell-free cell culture medium up to 100 uM; type: physicochemical; in short: as §2
# [24] = system: MCF7; assay: Drug metabolism in human MCF7 cells assessed as quercetin sulfate level at 30 uM after 1 hr by HPLC analysis; type: ADME, cell-based; conditions: mcf7, 1 h; in short: as §1
# [25] = system: MCF7; assay: Drug metabolism in human MCF7 cells assessed as 7-O-POC-Q level at 30 uM after 6 hrs by HPLC analysis; type: ADME, cell-based; conditions: mcf7, 6 h; in short: as §1
# [26] = Metabolic stability in human HCT116 cells assessed as compound remaining at 30 uM after 12 hrs by HPLC analysis; type: ADME, cell-based, HCT-116; conditions: read-out: Stability; in short: as §1
# [27] = Metabolic stability in human MCF7 cells assessed as compound remaining at 30 uM after 3 hrs by HPLC analysis; type: ADME, cell-based; conditions: read-out: Stability; in short: as §1
# [28] = Half life of the compound in DMEM cell-free cell culture medium at 50 uM by HPLC analysis; type: physicochemical; in short: as §4
# [29] = system: MCF7; assay: Drug metabolism in human MCF7 cells assessed as quercetin level at 30 uM after 12 hrs by HPLC analysis; type: ADME, cell-based; conditions: mcf7, 12 h; in short: as §1
# [30] = system: MCF7; assay: Cytotoxicity against human MCF7 cells at 1 to 100 uM after 12 hrs by MTT assay; type: functional, cell-based; in short: as §3
# [31] = system: HCT-116; assay: Drug metabolism in human HCT116 cells assessed as quercetin level at 30 uM after 3 hrs by HPLC analysis; type: ADME, cell-based; conditions: hct-116, 3 h; in short: as §1
# [32] = Metabolic stability in human MCF7 cells assessed as compound remaining at 30 uM after 6 hrs by HPLC analysis; type: ADME, cell-based; conditions: read-out: Stability; in short: as §1
# [33] = system: MCF7; assay: Metabolic stability in human MCF7 cells assessed as compound remaining at 30 uM after 12 hrs by HPLC analysis; type: ADME, cell-based; conditions: mcf7, 12 h; in short: as §1
# [34] = system: MCF7; assay: Drug metabolism in human MCF7 cells assessed as quercetin sulfate level at 30 uM after 12 hrs by HPLC analysis; type: ADME, cell-based; conditions: mcf7, 12 h; in short: as §1
# [35] = system: HCT-116; assay: Drug metabolism in human HCT116 cells assessed as 7-O-POC-Q level at 30 uM after 6 hrs by HPLC analysis; type: ADME, cell-based; conditions: hct-116, 6 h; in short: as §1
# [36] = Metabolic stability in human HCT116 cells assessed as compound remaining at 30 uM after 1 hr by HPLC analysis; type: ADME, cell-based, HCT-116; conditions: read-out: Stability; in short: as §1
# [37] = system: HCT-116; assay: Drug metabolism in human HCT116 cells assessed as 7-O-POC-Q level at 30 uM after 1 hr by HPLC analysis; type: ADME, cell-based; conditions: hct-116, 1 h; in short: as §1
# [38] = system: MCF7; assay: Drug metabolism in human MCF7 cells assessed as 3-O-POC-Q level at 30 uM after 12 hrs by HPLC analysis; type: ADME, cell-based; conditions: mcf7, 12 h; in short: as §1
structure (smiles),measurement,setting,value
CC(C)OC(=O)OCOc1cc(O)c2c(=O)c(OCOC(=O)OC(C)C)c(-c3ccc(O)c(O)c3)oc2c1,half-life at 50 µM,[1],> 96 h
same,Stability,[2],Stable
same,Stability,[3],Stable
same,Stability,[4],Stable
same,Stability,[5],Stable
same,Stability,[6],Stable
same,"remaining at 3 h, 30 µM",[7],47%
same,Stability,[8],Stable
same,solubility,[9],Insoluble
same,Stability,[10],Stable
same,Stability,[11],Stable
same,Activity,[12],Active
same,Stability,[13],Stable
same,Stability,[14],Stable
same,Stability,[15],Stable
same,"remaining at 1 h, 30 µM",[16],25%
same,Stability,[17],Stable
same,Drug degradation,[18],Active
same,"remaining at 6 h, 30 µM",[19],20%
same,Stability,[20],Stable
same,Stability,[21],Stable
same,Stability,[22],Stable
same,solubility,[23],soluble
same,Stability,[24],Stable
same,Stability,[25],Stable
same,"remaining at 12 h, 30 µM",[26],3%
same,"remaining at 3 h, 30 µM",[27],6%
same,half-life at 50 µM,[28],24 h
same,Stability,[29],Stable
same,Activity,[30],Active
same,Stability,[31],Stable
same,"remaining at 6 h, 30 µM",[32],1%
same,Stability,[33],Stable
same,Stability,[34],Stable
same,Stability,[35],Stable
same,"remaining at 1 h, 30 µM",[36],64%
same,Stability,[37],Stable
same,Stability,[38],Stable
O=c1c(O)c(-c2ccc(O)c(O)c2)oc2cc(O)cc(O)c12 [QUERCETIN],half-life at 50 µM,[1],10 h
same,Activity,[12],Active
same,half-life at 50 µM,[28],< 0.5 h
same,Activity,[30],Active
